Source: ChEMBL document CHEMBL1153030, “Synthesis, structural characterisation and biological evaluation of fluorinated analogues of resveratrol” (Bioorg Med Chem, 2009)

Columns and labels:
[1] = tested on: MCF7; test: Antiproliferative activity against human MCF7 cells assessed as cell growth at 100 uM after 48 hrs by alamar blue assay; format: functional; details: MCF7, 48 h, read-out: Activity
Procedure, shortened: (§1)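 DTP three cell line one-dose prescreen: MCF7 (breast), NCI-H460 (lung), SF-268 (CNS). Cells inoculated and preincubated in microtiter plate, then single concentration of test agent added, 48 h incubation. Alamar blue endpoint. Growth expressed as percent of untreated control cells.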

[2] = tested on: NCI-H460; test: Antiproliferative activity against human NCI-H460 cells assessed as cell growth at 100 uM after 48 hrs by alamar blue assay; format: functional; details: NCI-H460, 48 h, read-out: Activity; procedure, shortened: as §1
[3] = tested on: SF-268; test: Antiproliferative activity against human SF268 cells assessed as cell growth at 100 uM after 48 hrs by alamar blue assay; format: functional; details: SF-268, 48 h, read-out: Activity; procedure, shortened: as §1
[4] = Antiproliferative activity against MRP1-expressing human DLKP cells assessed as cell proliferation at 10 uM after 5 days by acid phosphatase assay; format: functional; details: 120 h, read-out: Activity
Procedure, shortened: (§2)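 Cell lines DLKP, DLKP-A and HT-144, seeded at 1 × 10³ cells/well (DLKP and DLKP-A) or 3 × 10³ cells/well (HT-144, higher density needed for cell-contact-dependent growth). 5 day drug exposure. Compounds tested alone and in combination with the P-gp/MRP1 substrate epirubicin. Read-out is cell proliferation (%) relative to untreated control.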

[5] = Antiproliferative activity against MRP1-expressing human DLKP cells after 5 days by acid phosphatase assay; format: functional, cell-based; details: 120 h; procedure, shortened: as §2
[6] = Solubility in DMSO-containing medium; format: physicochemical
Procedure, shortened: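 Compounds were solubilised in a minimum amount of DMSO, then solubility was tested in culture media. A minimum concentration of 0.5 mg/ml in media was required before biological evaluation.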

[7] = Antiproliferative activity against P-gp expressing human DLKP-A cells assessed as cell proliferation at 10 uM after 5 days by acid phosphatase assay; format: functional; details: for growth at 10 µM: Homo sapiens, DLKP-A, 120 h, read-out: Activity; procedure, shortened: as §2
[8] = Solubility of the compound in cell media; details: cell culture media
[9] = Antiproliferative activity against P-gp expressing human DLKP-A cells after 5 days by acid phosphatase assay; format: functional, cell-based; details: 120 h; procedure, shortened: as §2
[10] = Antiproliferative activity against MRP1-expressing human DLKP cells assessed as cell proliferation at 5 uM after 5 days by acid phosphatase assay; format: functional; details: 120 h, read-out: Activity; procedure, shortened: as §2
[11] = tested on: HT-144; test: Antiproliferative activity against human HT144 cells after 5 days by acid phosphatase assay; format: functional, cell-based; details: HT-144, 120 h; procedure, shortened: as §2
[12] = Antiproliferative activity against P-gp expressing human DLKP-A cells assessed as cell proliferation at 5 uM after 5 days by acid phosphatase assay; format: functional; details: 120 h, read-out: Activity; procedure, shortened: as §2
[13] = tested on: HT-144; test: Antiproliferative activity against human HT144 cells assessed as cell proliferation at 20 uM after 5 days by acid phosphatase assay; format: functional; details: HT-144, 120 h, read-out: Activity; procedure, shortened: as §2
[14] = Aqueous solubility of the compound; format: physicochemical; details: buffer
[15] = tested on: HL-60(TB); test: Anticancer activity against human HL-60(TB) cells; format: functional, cell-based
Procedure, shortened: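 Tested in the DTP 60 human tumour cell line panel, which covers leukaemia, lung, colon, CNS, melanoma, ovarian, renal, prostate and breast lines. GI50, IC50, LC50 and TGI were calculated for each cell line.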

[16] = tested on: EKVX; test: Anticancer activity against human EKVX cells; format: functional, cell-based
Procedure, shortened: (§3)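 NCI 60 human tumour cell line panel; GI50, IC50, LC50 and TGI values calculated for each cell line.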

[17] = tested on: HT-29; test: Anticancer activity against human HT-29 cells; format: functional, cell-based; procedure, shortened: as §3
[18] = tested on: SNB-75; test: Anticancer activity against human SNB75 cells; format: functional, cell-based; procedure, shortened: as §3
[19] = tested on: SK-MEL-28; test: Anticancer activity against human SK-MEL-28 cells; format: functional, cell-based; procedure, shortened: as §3
[20] = tested on: SK-OV-3; test: Anticancer activity against human SKOV3 cells; format: functional, cell-based; procedure, shortened: as §3
[21] = tested on: RXF 393; test: Anticancer activity against human RXF393 cells; format: functional, cell-based; procedure, shortened: as §3
[22] = tested on: DU-145; test: Anticancer activity against human DU145 cells; format: functional, cell-based; procedure, shortened: as §3
[23] = tested on: T47D; test: Anticancer activity against human T47D cells; format: functional, cell-based; procedure, shortened: as §3
[24] = Antiproliferative activity against MRP1-expressing human DLKP cells assessed as cell proliferation at 0.01 uM after 5 days by acid phosphatase assay; format: functional; details: 120 h, read-out: Activity; procedure, shortened: as §2
[25] = tested on: HT-144; test: Antiproliferative activity against human HT144 cells assessed as cell proliferation at 0.005 uM after 5 days by acid phosphatase assay; format: functional; details: HT-144, 120 h, read-out: Activity; procedure, shortened: as §2
[26] = Antiproliferative activity against P-gp expressing human DLKP-A cells assessed as cell proliferation at 1.5 uM after 5 days by acid phosphatase assay; format: functional; details: 120 h, read-out: Activity; procedure, shortened: as §2

`COc1ccc(/C=C/c2cc(F)cc(F)c2)cc1` gave a growth at 100 µM [1] of 84%, a growth at 100 µM [2] of 105% and a growth at 100 µM [3] of 111%.

Compound `COc1cc(/C=C/c2ccc(F)cc2)cc(OC)c1` has a growth at 100 µM [1] of 67%, a growth at 100 µM [2] of 60% and a growth at 100 µM [3] of 105%.

For `Fc1ccc(/C=C/c2cc(F)cc(F)c2)cc1`, the growth at 100 µM [1] was 82%, the growth at 100 µM [2] was 101% and the growth at 100 µM [3] was 111%.

With `CC(=O)Nc1ccc(/C=C/c2cc(F)cc(F)c2)cc1` the growth at 10 µM [4] was 75%, the IC50 [5] was 39 µM and the solubility [6] was “Soluble”. The growth at 10 µM [7] was 78% and the solubility [8] was “Soluble”.

With `CC(=O)Nc1cc(/C=C/c2ccc(F)cc2)cc(NC(C)=O)c1` the growth at 10 µM [4] was 94%, the IC50 [5] was 50 µM and the IC50 [9] was greater than 50 µM. The solubility [6] was “Soluble”, the growth at 10 µM [7] was 96% and the solubility [8] was “Soluble”.

In the case of `Nc1cc(N)cc(/C=C/c2ccc(F)cc2)c1`, the growth at 10 µM [4] is reported as 87%, the IC50 [5] is reported as greater than 50 µM and the IC50 [9] is reported as greater than 50 µM. The solubility [6] was “Soluble”, the growth at 10 µM [7] was 98% and the solubility [8] was “Soluble”.

`CC(=O)Oc1cc(/C=C/c2ccc(F)cc2)cc(OC(C)=O)c1` showed a growth at 5 µM [10] of 100%, an IC50 [5] of 25 µM and an IC50 [9] of 19 µM. The IC50 [11] was 56 µM, the solubility [6] was “Soluble” and the growth at 5 µM [12] was 89%. For the same compound, the growth at 20 µM [13] was 100% and the solubility [8] was “Soluble”.

With `NCC(=O)Nc1ccc(/C=C/c2cc(F)cc(F)c2)cc1.O=C(O)C(F)(F)F` the solubility [14] was “Soluble” and the solubility [6] was “Soluble”.

Work on `O=C(Nc1cc(/C=C/c2ccc(F)cc2)cc(NC(=O)C(F)(F)F)c1)C(F)(F)F` yielded a growth at 10 µM [4] of 95%, an IC50 [5] of 28 µM and an IC50 [9] of 20 µM. The solubility [6] was “Soluble”, the growth at 10 µM [7] was 84% and the solubility [8] was “Soluble”.

`Oc1ccc(/C=C/c2cc(F)cc(F)c2)cc1` showed a growth at 5 µM [10] of 74%, an IC50 [5] of 6 µM and an IC50 [9] of 14 µM. The IC50 [11] was 59 µM, the solubility [6] was “Soluble” and the growth at 5 µM [12] was 85%. The growth at 20 µM [13] was 105% and the solubility [8] was “Soluble”.

In the case of `CC(=O)Oc1cc(O)cc(/C=C/c2ccc(F)cc2)c1`, the growth at 5 µM [10] is reported as 98%, the IC50 [5] is reported as 21 µM and the IC50 [9] is reported as 21 µM. For the same compound, the IC50 [11] was 54 µM, the solubility [6] was “Soluble” and the growth at 5 µM [12] was 90%. For the same compound, the growth at 20 µM [13] was 110% and the solubility [8] was “Soluble”.

Work on `CC(=O)Oc1ccc(/C=C/c2cc(F)cc(F)c2)cc1` yielded a growth at 5 µM [10] of 52%, an IC50 [5] of 7 µM and an IC50 [9] of 10 µM. For the same compound, the IC50 [11] was 36 µM, the solubility [6] was “Soluble” and the growth at 5 µM [12] was 50%. The growth at 20 µM [13] was 85%, the growth at 100 µM [1] was 22% and the growth at 100 µM [2] was 7%. It also gave a growth at 100 µM [3] of 1%, a GI50 [15] of 117 µM and an IC50 [15] of 54.6 µM. For the same compound, the GI50 [16] was 117 µM, the IC50 [16] was 78.7 µM and the GI50 [17] was 80.6 µM. It also gave an IC50 [17] of 73.7 µM, a GI50 [18] of 90.9 µM and an IC50 [18] of 60.3 µM. It also gave a GI50 [19] of 83.1 µM, an IC50 [19] of 70.1 µM and a GI50 [20] of 96.5 µM. For the same compound, the IC50 [20] was 83.1 µM, the GI50 [21] was 202 µM and the IC50 [21] was 75.9 µM. It also gave a GI50 [22] of 128 µM, an IC50 [22] of 100 µM and a GI50 [23] of 128 µM. For the same compound, the IC50 [23] was 79.8 µM and the solubility [8] was “Soluble”.

`COc1cccc2c1C(=O)c1c(O)c3c(c(O)c1C2=O)C[C@@](O)(C(=O)CO)C[C@@H]3O[C@H]1C[C@H](N)[C@@H](O)[C@H](C)O1` [EPIRUBICIN] showed a growth at 0.01 µM [24] of 64%, a growth at 0.005 µM [25] of 91% and a growth at 1.5 µM [26] of 66%.

In the case of `Oc1ccc(/C=C/c2cc(O)cc(O)c2)cc1` [RESVERATROL], the growth at 10 µM [4] is reported as 38%, the IC50 [5] is reported as 10 µM and the IC50 [9] is reported as 15 µM. The IC50 [11] was 40 µM, the Activity [7] was 66% and the growth at 10 µM [7] was 67%. The growth at 20 µM [13] was 100%.
